Data reported in article PMC5831399 (Cell chemical biology, 2017).

What was measured:
Format in all cases: cell-based
[1] = target: L858R EGFR (Homo sapiens, UniProt P00533, L858R); experiment: L858R EGFR degradation, immunoblot in H3255 cells; settings: 24 hours
How it was run: (§1)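 Cells cultured in RPMI-1640 with 10% FBS and 1% penicillin-streptomycin at 37°C, 5% CO2. They were treated for 24 hours with increasing concentrations of a gefitinib-based PROTAC. Cells were lysed in Tris pH 7.5/NP-40/deoxycholate buffer with phosphatase and protease inhibitors, then cleared at 16,000 × g. Protein was normalised by BCA, resolved by 8% SDS-PAGE, blotted to nitrocellulose, detected by ECL and quantified by densitometry.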

[2] = target: EGFR (Homo sapiens, UniProt P00533); experiment: EGFR degradation, immunoblot of treated cells; settings: Figure S2, cell line not given
[3] = target: exon 19 del EGFR (Homo sapiens, UniProt P00533, DEL746-750); experiment: Exon 19 deletion EGFR degradation, immunoblot in HCC827 cells; settings: 24 hours
How it was run: as §1

COc1cc2ncnc(Nc3ccc(F)c(Cl)c3)c2cc1OCCCCCOCCOCCC(=O)N[C@H](C(=O)N1C[C@H](O)C[C@H]1C(=O)NCc1ccc(-c2scnc2C)cc1)C(C)(C)C [Compound 3]
degradation of L858R EGFR [1]: enabled the degradation | WT EGFR degradation [2]: sparing the WT EGFR | degradation of exon-19 deletion EGFR [3]: enabled the degradation
